DNMT1 inh – DNMT1 (human) enzyme inhibition; AID 588458; inhibition (reported as % activation of signal), % at 10 µM; 0.83% of 360,000 active; P26358; DNMT1 molecular beacon, Hinp1I cleavage, fluorescence; in the data active means inhibition above about 50%
SUMO1 PPI mod – modulators of human SUMO1-mediated protein-protein interactions; P63165; SUMO1 binding to a labelled peptide, TR-FRET, 1 h; 0.33% of 360,000 active; inhibition, % at 20 µM; in the data active means inhibition above about 37%
LMPTP block – blocks human LMPTP phosphatase | recombinant LMPTP-A, OMFP fluorogenic substrate, fluorescence intensity | inhibition, % at 20 µM | AID 651560 | P24666 | 0.22% of 360,000 active;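 active means compounds that cut the enzyme signal by at least half of the control window in the single-dose screen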;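 further: plate controls were DMSO wells with enzyme plus substrate for no effect and substrate without enzyme for full effect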
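material = LMPTP-A | quantity = 0.625 nM enzyme | reagent = OMFP substrate, 400 µM final | buffer or medium = Bis-Tris pH 6.0, DTT, detergent | detection = endpoint fluorescence intensity from OMFP dephosphorylation | dosing = single 20 µM dose | read-out basis = % inhibition relative to no-enzyme and uninhibited control wells | control set = no-enzyme and uninhibited controls | timing = 50 min at room temperature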
STEP block – inhibitors of human striatal-enriched phosphatase STEP; P54829; recombinant STEP, OMFP fluorogenic substrate, fluorescence; inhibition, % at 20 µM; 0.25% of 360,000 active; AID 588621;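 active means inhibition at 20 µM, scaled per plate between control wells, above about 37%, limit read from the data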;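 further: 0% = DMSO with enzyme and substrate and 100% = substrate only without enzyme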
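Measure: Control-normalized % inhibition with plate pattern correction | Test system: STEP phosphatase, cell-free reaction | Medium: pH 6.0 Bis-Tris with DTT and Tween 20 | Technique: Fluorescence, 480/540 nm | Times: Reaction 20 min, ambient temperature | Doses: Single compound dose of 20 µM, 1% DMSO final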
Scp1 inh – inhibitors of human Scp-1 phosphatase; Q9GZU7; Recombinant Scp1, phosphopeptide, malachite green phosphate absorbance; inhibition, % at 20 µM; 0.88% of 340,000 active;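 active means inhibition above about 50% at 20 µM, limit read from the data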;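 further: plate controls were DMSO wells with enzyme for no effect and wells lacking enzyme for full effect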
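Material: truncated SCP-1 phosphatase (76-261aa) / Buffer or medium: 50 mM Tris acetate pH 5.5, 0.005% Tween-20, 10 mM MgCl2 / Compound dosing: one concentration, 20 µM, with 1.0% DMSO / Incubation: 45 min room-temperature reaction, 5 min colour, 30 min stabiliser / Detection: colorimetric free-phosphate detection, absorbance 630 nm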
DNMT1 interf DR – beacon fluorescence artifact, dose response counter-screen; shares compounds with DNMT1 inh; molecular beacon fluorescence, spectral interference counter-screen; IC50, µM; 200 tested, under 10 active; AID 602382; call rule not given here
DNMT1 inh conf – confirmation of human DNMT1 inhibitors; 8% of 2,300 active; shares compounds with DNMT1 inh; DNMT1 molecular beacon HinP1I cleavage, fluorescence; inhibition, % at 10 µM;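 active means average inhibition of at least 30% in the single-concentration confirmation test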
Beacon interf – counter-screen for DNMT1 inhibitors: spectral interference. 1% of 2,300 active. shares compounds with DNMT1 inh. activation (fluorescence interference), % at 10 µM. DNMT1 molecular beacon spectral interference counterscreen, fluorescence 485/520;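 active means activation of at least 30% at 10 µM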;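 further: DNMT1 catalytic domain with a HinP1I cleavage step and a FAM/dabcyl DNA beacon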
The depositor's hits bear a star; x = no result shown. The list is not random: actives were taken first. Their share in the collection is about 1.7%.

SMILES | DNMT1 inh | SUMO1 PPI mod | LMPTP block | STEP block | Scp1 inh | DNMT1 inh conf | Beacon interf | others
COc1ccc2ccccc2c1C(O)c1nccn1C (configuration not stated) | 62.4* | -18.7 | -1.1 | -19.6 | -13.8 | 0.1 | 1.9
O=c1[nH]c(Nc2ccccc2)cc2cc(Br)ccc12 | 92.0* | 37.2 | 31.6 | 29.4 | 1.6 | -0.2 | 0.1
CSC1=NSC2=NC(=O)/C(=C/c3coc4ccc(O)cc4c3=O)C(=N)N12 | 82.3* | 41.7* | 5.7 | -79.9 | 22.3 | 12.9 | -2.6
COc1cccc(CNC(=O)Cn2cccc2)c1 | 0.8 | -2.3 | -0.8 | -3.0 | 5.5 | x | x
O=C(c1[nH]nc2c1CCc1ccccc1-2)N1CCN(Cc2ccc3c(c2)OCO3)CC1 | -4.7 | 0.5 | 1.7 | -3.5 | -5.5 | x | x
CN1/C(=C\C(=O)c2cccc([N+](=O)[O-])c2)Sc2ccccc21 | 51.5* | -0.2 | 5.3 | 1.5 | -4.9 | 0.1 | -0.6
CCCc1ccc(C(=O)NNc2cc(Cl)ccc2Cl)cc1 | 3.5 | -0.4 | 3.5 | -1.6 | -10.8 | x | x
COC(=O)c1ccc(CSc2nc3scc(-c4cccs4)c3c(=O)[nH]2)o1 | 80.3* | 13.6 | 2.4 | 3.6 | -5.2 | 7.2 | 1.3
CCCSC1=N/C(=C\C=C\c2ccco2)C(=O)S1 | 106.1* | 32.4 | 56.2* | 17.0 | 69.0* | 8.6 | 2.8
O=C(COC(=O)C12CC3CC(CC(C3)C1)C2)Nc1ccc([N+](=O)[O-])cc1Cl | 71.6* | -7.8 | 1.1 | 1.8 | -1.2 | 2.8 | 4.9
O=[N+]([O-])c1ccc(N/N=C/c2ccc(O)c(O)c2O)c(S(=O)(=O)N2CCOCC2)c1 | 62.4* | 22.4 | 66.5* | 6.0 | 3.4 | -1.9 | -1.2
O=c1cc(CN2CCN(c3ccc(F)cc3)CC2)c2cc3c(cc2o1)CCCC3 | 63.5* | -0.7 | 1.6 | 2.4 | 2.2 | 2.5 | 0.7
CC(=O)c1ccc(-c2ccc(/C=C(/Sc3n[nH]c(C)n3)C(=O)O)o2)cc1 | 1.2 | 8.5 | 2.3 | -3.7 | 30.4 | x | x
CCC1(C)COC(C)(CC(=O)NNC(=O)Nc2ccccc2)OC1 (configuration not stated) | 81.5* | 2.5 | -1.4 | -1.2 | -3.9 | 3.2 | 1.8
CCOc1ccc(S(=O)(=O)N(CC(=O)N/N=C/c2ccc(-c3ccc([N+](=O)[O-])cc3)o2)c2ccccc2)cc1 | 99.9* | 0.8 | 19.1 | 6.0 | 48.6 | 11.2 | -4.8
COc1ccc(-c2nc3c(C(=O)NCCN(C)C)cccc3c3ccccc23)cc1 | 58.7* | -30.5 | -0.6 | 0.6 | 9.6 | 21.6 | -1.1
Cc1nc(NC(=O)c2cccc(-c3cc4ccccc4oc3=O)c2)ccc1Br | 29.8 | -1.3 | 13.3 | 2.8 | 5.5 | x | x
O=C(NC(=Nc1nc2ccccc2o1)NC(=O)c1ccccc1)c1ccccc1 | 29.2 | -0.3 | 0.8 | 1.2 | 26.3 | x | x
Cc1ccc(NC(=O)CN2C(=O)S/C(=C\c3cccn3-c3cccc(C(=O)O)c3)C2=O)c(C)c1 | 85.5* | 9.2 | 48.0 | 70.7* | 83.9* | 69.4* | -5.1 | DNMT1 interf DR=>99
O=C(N/N=C/c1cc(Br)ccc1O)c1ccncc1 | -0.2 | -4.0 | -0.3 | -2.8 | -17.2 | x | x
COC(=O)C1(C(=O)OC)CCCCN(S(=O)(=O)c2ccc(C)cc2)CCC1 | x | 2.3 | -1.3 | x | x | x | x
CCCc1cc(=O)n(-c2nc3ccccc3s2)[nH]1 | -2.0 | -2.4 | -0.2 | -3.9 | -2.0 | x | x
CC(=O)Nc1ccc(-n2nnnc2SCC(=O)NC2CCCC2)cc1 | -0.5 | 3.1 | 0.8 | -1.8 | -5.8 | x | x
CCCCCCCCC(=O)N1CCN(c2cc3c(cc2F)c(=O)c(C(=O)O)cn3CC)CC1 | -3.5 | 1.3 | 15.5 | 2.0 | -9.7 | x | x
C=CCn1c(SCC(=O)NC2CC2)nc2ccccc2c1=O | 0.6 | 0.9 | -0.8 | -1.3 | -5.7 | x | x

Compound activity (PubChem BioAssay)
